In ChEMBL document CHEMBL1123804, “Beta-substituted cysteines as sequestering agents for ethanol-derived acetaldehyde in vivo” (1987):

Key:
Format in all cases: functional
Rattus norvegicus [1] = species: Rattus norvegicus; experiment: Compound tested for the percentage of CO2 expired in rat was determined in 2-4h
Method in brief: (§1)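 14C label on the acetaldehyde moiety, diluted with unlabeled carrier in water and given at 8.0 mmol/kg (1.0 mL/100 g; radioactivity of the solution counted in duplicate). Two male Sprague-Dawley-descent rats (207 g, 247 g) were fasted overnight and housed in all-glass metabolism cages. Expired CO2 went into two successive cold methoxyethanol/ethanolamine (2:1) traps, sampled at 2, 4, 8, 16 and 24 h. Duplicates were counted by liquid scintillation, and values are the mean ± SD of two animals.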

Rattus norvegicus [2] = species: Rattus norvegicus; experiment: Compound tested for the percentage of CO2 expired in rat was determined in 8-16h; method in brief: as §1
Rattus norvegicus [3] = experiment: Compound tested for the percentage of administered dose excreted in rat urine was determined in 0-2 hr
Method in brief: (§2)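 Labeled material (14C on the acetaldehyde part, with unlabeled carrier, in water) was dosed at 8.0 mmol/kg, 1.0 mL/100 g, to two overnight-fasted male Sprague-Dawley-descent rats (207 g, 247 g) kept in all-glass metabolism cages. Urine was collected separately at 2, 4, 8, 16 and 24 h. Duplicate samples were counted by liquid scintillation, and results are averaged ± SD across the two animals.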

Rattus norvegicus [4] = species: Rattus norvegicus; experiment: Compound tested for the percentage of CO2 expired in rat was determined in 4-8h; method in brief: as §1
Rattus norvegicus [5] = experiment: Compound tested for the percentage of administered dose excreted in rat urine was determined in 8-16h; method in brief: as §2
Rattus norvegicus [6] = experiment: Compound tested for the percentage of administered dose excreted in rat urine was determined in 0-24 hr; method in brief: as §2
Rattus norvegicus [7] = experiment: Compound tested for the percentage of administration dose excreted in rat feces was determined in 0-24 hr
Method in brief: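 A radiolabeled dose (14C in the acetaldehyde moiety, with carrier, in water) of 8.0 mmol/kg at 1.0 mL/100 g went to two overnight-fasted male Sprague-Dawley-descent rats (207 g, 247 g) in all-glass metabolism cages. Feces collected over 24 h were lyophilized and pulverized, and 250-mg samples were combusted to 14CO2 for scintillation counting. Values are the mean ± SD of two animals.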

Rattus norvegicus [8] = experiment: Compound tested for the percentage of administered dose excreted in rat urine was determined in 16-24h; method in brief: as §2
Rattus norvegicus [9] = species: Rattus norvegicus; experiment: Compound tested for the percentage of CO2 expired in rat was determined in 0-2 hr; method in brief: as §1
Rattus norvegicus [10] = experiment: Compound tested for the percentage of administered dose excreted in rat urine was determined in 2-4h; method in brief: as §2
Rattus norvegicus [11] = species: Rattus norvegicus; experiment: Compound tested for the percentage of CO2 expired in rat was determined in 0-24 hr; method in brief: as §1
Rattus norvegicus [12] = species: Rattus norvegicus; experiment: Compound tested for the percentage of CO2 expired in rat was determined in 16-24h; method in brief: as §1
Rattus norvegicus [13] = experiment: Compound tested for the percentage of administered dose excreted in rat urine was determined in 4-8h; method in brief: as §2

Q: For `CC1N[C@@H](C(=O)O)C(C)(C)S1` (stereo partly drawn), which Excreted (Rattus norvegicus [1]) is on record?
A: Its Excreted is 1.7%.

Q: And the Excreted (Rattus norvegicus [2])?
A: The Excreted was 0.48%.

Q: What about the Excreted (Rattus norvegicus [3]) of the same molecule?
A: Its Excreted is 36.3%.

Q: And the Excreted (Rattus norvegicus [4])?
A: The Excreted was 1.36%.

Q: What about the Excreted (Rattus norvegicus [5]) of the same molecule?
A: The Excreted was 3.12%.

Q: And the Excreted (Rattus norvegicus [6])?
A: Its Excreted is 79.2%.

Q: And the Excreted (Rattus norvegicus [7])?
A: The Excreted was 1.38%.

Q: What about the Excreted (Rattus norvegicus [8]) of the same molecule?
A: Its Excreted is 1.18%.

Q: What about the Excreted (Rattus norvegicus [9]) of the same molecule?
A: The Excreted was 2.01%.

Q: And the Excreted (Rattus norvegicus [10])?
A: Its Excreted is 25.9%.

Q: What about the Excreted (Rattus norvegicus [11]) of the same molecule?
A: Its Excreted is 5.83%.

Q: What about the Excreted (Rattus norvegicus [12]) of the same molecule?
A: Its Excreted is 0.28%.

Q: And the Excreted (Rattus norvegicus [13])?
A: Its Excreted is 12.7%.
